Columns and labels:
[1] = molecular target: Delta-type opioid receptor (Rattus norvegicus, UniProt P33533); assay: Opioid receptor delta 1 binding affinity by displacement of radioligand [3H][D-Pen]-enkephalin (DPDPE) from rat brain membrane synaptosomes; format: subcellular
[2] = molecular target: Mu-type opioid receptor (Rattus norvegicus, UniProt P33535); assay: Opioid receptor mu 1 binding affinity by displacement of radioligand [3H][DAla,MePhe,Gly-ol]enkephalin (DAGO) from rat brain membrane synaptosomes; format: subcellular
Mu-type opioid receptor, sequence (P33535 whole entry): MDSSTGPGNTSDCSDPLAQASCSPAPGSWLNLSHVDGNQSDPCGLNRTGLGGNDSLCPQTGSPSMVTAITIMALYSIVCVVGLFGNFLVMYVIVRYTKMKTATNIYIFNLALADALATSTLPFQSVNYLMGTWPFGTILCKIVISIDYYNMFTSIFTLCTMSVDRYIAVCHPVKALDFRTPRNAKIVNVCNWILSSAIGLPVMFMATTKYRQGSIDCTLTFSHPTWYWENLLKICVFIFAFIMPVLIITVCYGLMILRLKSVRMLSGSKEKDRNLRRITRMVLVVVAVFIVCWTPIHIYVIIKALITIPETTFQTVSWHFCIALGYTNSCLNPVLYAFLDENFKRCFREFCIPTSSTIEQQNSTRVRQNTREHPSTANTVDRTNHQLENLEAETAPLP
Outline: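 Rat brain (male Sprague–Dawley) P2 synaptosomes, preincubated to remove endogenous opioids and washed. Incubated 120 min at 22 °C, 1.6 mg protein, in duplicate, with 0.62 nM [3H]DPDPE (δ) or 0.68 nM [3H]DAGO (μ). Nonspecific binding with 1–2 μM unlabelled ligand. Filtration, scintillation counting. Five to seven concentrations. Ki from IC50 by Cheng–Prusoff, mean ± SE, n = 3–9.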

[3] = species on record: Oryctolagus cuniculus; assay: Bioactivity in vitro in rabbit jejunum (RJ) isolated organ preparation; format: functional
Outline: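 Rabbit jejunum on isotonic transducer under 1 g load, equilibrated 45 min while recording spontaneous activity without washing. Dose–response curves run against a reference agonist. At least four jejunum preparations, each from a different rabbit. Means of six experiments.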

[4] = species on record: Cavia porcellus; assay: Bioactivity in vitro in guinea pig ileum (GPI) isolated organ preparation; format: functional
Outline: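 Guinea pig ileum segment (2–3 cm) in 20 mL bath with 70 μM hexamethonium and 0.125 μM mepyramine, 95% O2/5% CO2, 36 °C. Transmural stimulation 0.5 ms pulses at 0.1 Hz, 1.5× maximal-twitch voltage. 1 g load, 45 min equilibration, isotonic recording. Dose–response curves run against a reference agonist. Means of six experiments.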

Delta-type opioid receptor, sequence (P33533 whole entry): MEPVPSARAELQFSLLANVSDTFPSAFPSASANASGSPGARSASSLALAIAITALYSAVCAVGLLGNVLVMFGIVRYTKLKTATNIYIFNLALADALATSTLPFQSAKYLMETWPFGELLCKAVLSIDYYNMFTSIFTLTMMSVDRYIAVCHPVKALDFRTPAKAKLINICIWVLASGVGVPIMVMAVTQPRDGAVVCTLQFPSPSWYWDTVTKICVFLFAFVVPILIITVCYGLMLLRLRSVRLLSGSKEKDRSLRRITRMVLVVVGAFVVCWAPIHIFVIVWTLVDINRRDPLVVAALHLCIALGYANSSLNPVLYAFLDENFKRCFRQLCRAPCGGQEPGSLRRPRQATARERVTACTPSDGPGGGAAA

Row | Compound | Ki [1] [nM] | Ki [2] [nM] | IC50 [3] [nM] | IC50 [4] [nM]
1 | CC(=O)OC[C@@H]1O[C@H](O[C@@H](C)[C@H](NC(=O)[C@@H](NC(=O)[C@@H](NC(=O)[C@H](CC(=O)O)NC(=O)[C@H](Cc2ccccc2)NC(=O)[C@@H](C)NC(=O)[C@@H](N)Cc2ccc(O)cc2)C(C)C)C(C)C)C(=O)NCC(N)=O)[C@@H](OC(C)=O)[C@H](OC(C)=O)[C@H]1OC(C)=O | 1.3 | 635 | 890 | 
2 | CC(=O)OC[C@H]1O[C@H](O[C@H](C)[C@H](NC(=O)[C@H](Cc2ccccc2)NC(=O)[C@@H](C)NC(=O)[C@@H](N)Cc2ccc(O)cc2)C(=O)N[C@H](C(=O)N[C@H](C(=O)NCC(N)=O)C(C)C)C(C)C)[C@H](OC(C)=O)[C@@H](OC(C)=O)[C@@H]1OC(C)=O | 2110 | 1520 | > 4000 | 
3 | C[C@@H](NC(=O)[C@@H](N)Cc1ccc(O)cc1)C(=O)N[C@@H](Cc1ccccc1)C(=O)N[C@H](C(=O)N[C@@H](Cc1ccc(O)cc1)C(=O)N1CCC[C@H]1C(=O)N[C@@H](CO)C(N)=O)[C@@H](C)O[C@H]1O[C@H](CO)[C@@H](O)[C@H](O)[C@H]1O | 1760 | 1700 |  | 3400
4 | CC(C)[C@H](NC(=O)[C@@H](NC(=O)[C@@H](NC(=O)[C@H](Cc1ccccc1)NC(=O)[C@@H](C)NC(=O)[C@@H](N)Cc1ccc(O)cc1)[C@@H](C)O[C@H]1O[C@H](CO)[C@@H](O)[C@@H](O)[C@H]1O)C(C)C)C(=O)NCC(N)=O | 9500 | 1990 | > 4000 | 
5 | C[C@@H](NC(=O)[C@@H](N)Cc1ccc(O)cc1)C(=O)N[C@@H](Cc1ccccc1)C(=O)NCC(=O)N[C@@H](Cc1ccc(O)cc1)C(=O)N1CCC[C@H]1C(=O)N[C@@H](CO)C(N)=O [DERMORPHIN] |  | 0.28 |  | 2.1
6 | CC(C)[C@H](NC(=O)[C@H](CC(=O)O)NC(=O)[C@H](Cc1ccccc1)NC(=O)[C@@H](C)NC(=O)[C@@H](N)Cc1ccc(O)cc1)C(=O)N[C@H](C(=O)N[C@H](C(=O)NCC(N)=O)[C@@H](C)O[C@H]1O[C@H](CO)[C@@H](O)[C@H](O)[C@H]1O)C(C)C | 1.55 | 579 | 995 | 
7 | CC(=O)OC[C@@H]1O[C@H](O[C@H](C)[C@H](NC(=O)[C@@H]2CCCN2C(=O)[C@H](Cc2ccc(O)cc2)NC(=O)CNC(=O)[C@H](Cc2ccccc2)NC(=O)[C@@H](C)NC(=O)[C@@H](N)Cc2ccc(O)cc2)C(=O)NCC(N)=O)[C@@H](OC(C)=O)[C@H](OC(C)=O)[C@H]1OC(C)=O | 86.8 | 0.46 |  | 22.1
8 | C[C@H](O[C@H]1O[C@@H](CO)[C@H](O)[C@@H](O)[C@@H]1O)[C@H](NC(=O)[C@@H]1CCCN1C(=O)[C@H](Cc1ccc(O)cc1)NC(=O)CNC(=O)[C@H](Cc1ccccc1)NC(=O)[C@@H](C)NC(=O)[C@@H](N)Cc1ccc(O)cc1)C(=O)NCC(N)=O | 67 | 0.29 |  | 3.1
9 | CC(C)[C@H](NC(=O)[C@H](CC(=O)O)NC(=O)[C@H](Cc1ccccc1)NC(=O)[C@@H](C)NC(=O)[C@@H](N)Cc1ccc(O)cc1)C(=O)N[C@H](C(=O)NCC(N)=O)C(C)C [DELTORPHIN C] |  |  | 510 | 
10 | CC(=O)OC[C@H]1O[C@H](O[C@H](C)[C@H](NC(=O)[C@H](Cc2ccccc2)NC(=O)[C@@H](C)NC(=O)[C@@H](N)Cc2ccc(O)cc2)C(=O)N[C@@H](Cc2ccc(O)cc2)C(=O)N2CCC[C@H]2C(=O)N[C@@H](CO)C(N)=O)[C@H](OC(C)=O)[C@H](OC(C)=O)[C@H]1OC(C)=O | 22600 | 4400 |  | > 4000

From ChEMBL document CHEMBL1130328, “Synthesis and pharmacological activity of deltorphin and dermorphin-related glycopeptides” (J Med Chem, 1997)
